High-throughput results deposited in PubChem by several laboratories.
FGF22 binding: binders of human FGF22 protein, primary screen, FGF22 synaptogenesis inhibitor project, biophysical, thermal shift, single point; AID 651658, 2012; hit rate 1.5% among 340,000; recombinant FGF22 thermal shift, SYPRO orange fluorescence; percent of sucrose octasulfate shift, DMSO zero; activity (Tm shift, normalised), % at 9.99 µM; Fibroblast growth factor 22 (Homo sapiens), Q9HCT0;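 active means mean Tm shift, scaled 0 neutral to 100 positive control, at about 1.3% or above, every replicate too, limit read from the data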
Target sequence (Q9HCT0 whole entry, looked up): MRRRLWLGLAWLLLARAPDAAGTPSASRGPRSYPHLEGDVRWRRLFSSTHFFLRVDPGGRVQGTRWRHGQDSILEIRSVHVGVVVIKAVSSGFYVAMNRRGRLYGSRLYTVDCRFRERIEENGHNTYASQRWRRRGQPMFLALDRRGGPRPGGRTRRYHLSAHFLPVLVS
EBNA-1 inh: EBNA-1 DNA-binding inhibitors, primary screen, biochemical, fluorescence polarization. inhibition, % at 14.8 µM. hit rate 0.34% among 300,000. AID 1950, 2009; in the data active means inhibition above about 28%
NR3A LBD binder: binders of NR3A ligand-binding domain, primary screen, biophysical, differential scanning fluorimetry, uHTS; Tm shift relative to glycine control, % at 25 µM; NR3A LBD differential scanning fluorimetry, Tm shift; 0% = protein alone, 100% = glycine-bound protein; hit rate 2.5% among 340,000; Glutamate receptor ionotropic, NMDA 3A (GRIN3A) ligand-binding domain; AID 1259313, 2017;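 active means melting temperature shift of at least 10% of the positive control shift, at one fixed dose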
ZTA DNA inh: ZTA (EBV) inhibition in EBNA-1 counter-screen | ZTA-DNA binding, fluorescence polarization | inhibition, % at 11 µM | hit rate 0.15% among 320,000 | AID 2234; in the data active means inhibition above about 33%
Target sequence (P03206 whole entry, looked up): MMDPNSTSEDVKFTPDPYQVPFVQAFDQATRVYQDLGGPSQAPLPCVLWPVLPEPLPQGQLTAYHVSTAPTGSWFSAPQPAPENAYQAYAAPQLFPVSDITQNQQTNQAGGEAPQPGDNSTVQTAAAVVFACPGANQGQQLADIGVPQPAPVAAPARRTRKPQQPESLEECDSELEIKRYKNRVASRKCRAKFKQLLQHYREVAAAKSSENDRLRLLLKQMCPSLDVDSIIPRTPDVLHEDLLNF
DNA FID counter-1: compounds displacing fluorescent DNA intercalator, primary screen, artefact control for HCV NS3 helicase inhibitor project, biochemical, FID fluorescence | hit rate 0.17% among 290,000 | inhibition, % at 7.9 µM | AID 1845, 2009 | DNA fluorescent intercalator displacement;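 further: 0% = vehicle and 100% = reference compound; higher means more ethidium bromide displaced from hairpin DNA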
NS3 helicase inh: inhibitors of HCV NS3 helicase, primary screen, biochemical, Cy5 molecular beacon fluorescence; Hepatitis C virus NS3 helicase; NS3 helicase DNA unwinding; inhibition, % at 10.9 µM; hit rate 0.56% among 290,000; AID 1800, 2009;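 active means inhibition above the mean of all tested compounds plus 3 SD, set per campaign, cut at about 35% in these data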;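 further: 0% = DMSO wells and 100% = thioflavine S control wells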
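System: HCV NS3 helicase fragment; control set: DMSO and thioflavine S; technique: Cy5 fluorescence at 0 and 60 min, beacon hairpin quenching; reagent: beacon DNA duplex substrate plus ATP; replicates: singlicate; schedule: 1 h reaction at 25 °C, ATP-initiated; medium: MOPS buffer pH 6.5 with MgCl2, DTT, Tween20, BSA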
NS3 hel confirm: HCV NS3 helicase inhibitors, retest, confirmation, biochemical, Cy5 molecular beacon fluorescence, triplicate. shares compounds with NS3 helicase inh. NS3 helicase DNA unwinding. inhibition, % at 10.9 µM. hit rate 31% among 1,600. AID 1943, 2009;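 active means inhibition above the mean of all tested compounds plus 3 SD, cutoff set per campaign, cut at about 36% in these data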
DNA FID counter-2: compounds displacing fluorescent DNA intercalator, artefact control for HCV NS3 helicase inhibitor project, biochemical, FID fluorescence, triplicate. inhibition, % at 7.9 µM. shares compounds with NS3 helicase inh. hit rate 4% among 1,600. DNA fluorescent intercalator displacement. AID 1945, 2009;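 further: 0% = vehicle and 100% = reference compound; higher means more displacement of ethidium bromide from the DNA hairpin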
DNA FID DR: compounds displacing fluorescent intercalator from DNA, dose response, counter-screen for HCV NS3 helicase inhibitor project, biochemical, fluorescence. shares compounds with NS3 helicase inh. fluorescent intercalator displacement from DNA. IC50, µM. 120 tested, under 10 active; call rule not given here
Numbers without * were called inactive; x = no result given; + = active, no number. Only some compounds are listed: those with a hit (about 3.6% of all), similar ones and a draw of the others. Unless noted, no stated cut-off is given here; in the data, active means inhibition above about 37%; inactive means the rest.

SMILES | FGF22 binding | EBNA-1 inh | NR3A LBD binder | ZTA DNA inh | DNA FID counter-1 | NS3 helicase inh | NS3 hel confirm | DNA FID counter-2 | others
COc1ccc(/C=N/NC2=NS(=O)(=O)c3ccccc32)cc1OC(C)=O | -0.1 | -10.2 | -0.1 | 0.8 | -7.1 | 51.5* | -0.2 | -1.1
CCC1(CC)N([O-])C(C)=C(c2ccccc2)[N+]1=O | x | 0.7 | -1.4 | -2.2 | 1.5 | -0.8 | x | x
O=C1CCCC(c2ccccc2)N1 (configuration not stated) | -0.2 | 0.7 | -2.4 | -16.6 | 0.5 | -5.4 | x | x
CCOc1ccc(C(=O)Nc2cccc(NC(=O)c3cccs3)c2)cc1[N+](=O)[O-] | 0.2 | x | 7.4 | x | 3.4 | -7.0 | x | x
NCC[C@@H]1CC[C@@H](NC(=O)C2CCC2)[C@H](CO)O1 | 0.0 | x | x | x | x | x | x | x
O=C1NC(c2ccccc2)CCO1 (configuration not stated) | 0.2 | 6.5 | 3.6 | 8.2 | -14.8 | 56.5* | -10.3 | 12.9
COCCNC(=O)c1cc2c(=O)[nH]c3ccccc3c2s1 | 0.0 | -12.6 | 0.6 | -18.8 | -14.2 | 69.6* | -7.5 | 3.9
O=C(Nc1nc(-c2ccco2)c(-c2ccco2)s1)C1CCC1 | 0.1 | 1.2 | -8.0 | 13.0 | -12.0 | 57.9* | 46.8* | 18.5 | DNA FID DR=>79.4
CO[C@H]1CN(C)C(=O)c2ccc(NS(=O)(=O)c3c(C)noc3C)cc2OC[C@@H](C)NC[C@@H]1C | 0.1 | x | x | x | x | x | x | x
COCCn1c(C)cc(C2=NNC(=Nc3ccc(Cl)cc3Cl)SC2)c1C | x | 13.9 | 1.3 | 10.0 | -12.3 | 36.7* | 22.3 | -5.4
C/C(=N\NC(=O)c1cccs1)c1c(O)cc(C)oc1=O | 0.0 | -8.6 | 0.9 | 0.3 | -7.8 | -22.3 | x | x
O=C(CCN1CCCCC1)NCC[C@H]1CC[C@H](NC(=O)C2CCCC2)[C@@H](CO)O1 | -0.3 | x | x | x | x | x | x | x
O=[N+]([O-])c1cccnc1NCCc1c[nH]c2ccccc12 | 0.0 | -6.4 | 0.9 | 15.8 | 2.8 | -0.6 | x | x
O=C(C[C@H]1CC[C@H]2[C@@H](COC[C@H](O)CN2CCC(F)(F)F)O1)NCc1ccc(Oc2ccccc2)cc1 | -0.2 | x | x | x | x | x | x | x
CCCCCOC(=O)C1C(c2ccccc2)C(C(=O)O)C1c1ccccc1 (configuration not stated) | -1.0 | -6.2 | 10.2* | 12.5 | -35.8 | 33.4 | x | x
Cc1cc(Cl)ccc1Oc1ccccc1C(=O)CC#N | 0.2 | -5.7 | -1.8 | -5.9 | -8.4 | 36.6* | 53.1* | 9.0 | DNA FID DR=>79.4
CC(C)NC(=S)N=Nc1c(O)[nH]c2ccc([N+](=O)[O-])cc12 | -0.2 | 7.9 | 18.0* | 13.9 | 3.9 | 0.4 | x | x
CCOC(=O)c1ccc2c(c1)C1C=CCC1C(C(=O)OCC)N2 (configuration not stated) | -0.1 | -7.0 | -2.2 | -1.6 | -11.6 | 50.7* | 14.2 | 7.2
CC(C)NC(=O)Nc1ccc2c(c1)C(=O)N([C@@H](C)CO)C[C@@H](C)[C@H](CN(C)CC1CC1)OCCCC[C@@H](C)O2 | 0.1 | x | x | x | x | x | x | x
CSc1nnc(-c2ccco2)c(-c2ccco2)n1 | x | 10.1 | 0.7 | 1.9 | -10.2 | 37.5* | 25.0 | 14.3
COc1cc(NC(=O)CSc2ccc(-c3ccco3)nn2)cc(OC)c1 | 0.2 | 10.2 | 0.9 | -8.5 | -26.8 | 36.0* | -11.9 | -0.3
COc1ccc(NC(=O)c2noc(C(C)C)c2[N+](=O)[O-])cc1 | 0.5 | 2.6 | -27.2 | -3.4 | -0.1 | 6.4 | x | x
Cc1ccc(S(=O)(=O)N[C@@H]2C=C[C@H](CC(=O)NCc3ccncn3)O[C@@H]2CO)cc1 | -0.2 | x | x | x | x | x | x | x
COc1ccc(CN(C)C[C@H]2Oc3ccc(NC(=O)NC(C)C)cc3C(=O)N([C@H](C)CO)C[C@@H]2C)cc1 | 1.0 | x | x | x | x | x | x | x
O=C(Nc1ccc2nccnc2c1)Nc1ccccc1Cl | 0.0 | -9.3 | -10.8 | -14.8 | -9.3 | 16.8 | x | x
SMILES | FGF22 binding | EBNA-1 inh | NR3A LBD binder | ZTA DNA inh | DNA FID counter-1 | NS3 helicase inh | NS3 hel confirm | DNA FID counter-2 | others
O=C1NN(c2ccccc2)C(=O)/C1=C\c1ccccc1 | -0.1 | x | 3.2 | x | -14.7 | 49.5* | -28.3 | 13.2
O=[N+]([O-])c1ccc(/C([O-])=C(/C(=S)Nc2ccccc2F)[n+]2ccccc2)cc1 | 0.0 | 3.0 | 0.8 | 2.0 | 6.5 | 8.7 | x | x
COc1ccc2nc(NC(=O)/C=C/c3ccc4c(c3)OCO4)sc2c1 | x | 3.0 | x | -10.2 | -4.2 | 3.1 | x | x
CCN(CC)c1ccc2c(-c3ccc(S(=O)(=O)O)cc3S(=O)(=O)[O-])c3ccc(=[N+](CC)CC)cc-3oc2c1 | x | 200.0* | -437.3 | + | x | 51.3* | 84.4* | x
CCCCC(=O)Nc1ccc(C(=O)NNC(=O)c2ccc(C)c(Br)c2)cc1 | x | -4.8 | 1.9 | 0.8 | 0.3 | -8.8 | x | x
O=C(O)CCn1c(SCc2cccc3ccccc23)nc2ccccc21 | x | 5.7 | -1.7 | 4.7 | -42.2 | 16.7 | x | x
CCCN1C[C@@H](C)[C@@H](OC)CN(C)C(=O)c2cc(NC(=O)c3cnccn3)ccc2OC[C@@H]1C | -0.2 | x | x | x | x | x | x | x
COc1ccc(NC(=O)N(C)C[C@@H]2Oc3ccc(NC(=O)Nc4ccc(C(F)(F)F)cc4)cc3CC(=O)N([C@@H](C)CO)C[C@H]2C)cc1 | -0.3 | x | x | x | x | x | x | x
COc1ccc(NC(=O)c2cccc(N3C(=O)C4C5C=CC(C5)C4C3=O)c2)c(OC)c1 (configuration not stated) | 0.0 | 7.4 | -3.6 | 1.4 | -25.1 | 11.5 | x | x
C[C@@H]1CCCCO[C@@H](CN(C)C(=O)Nc2ccccc2)[C@H](C)CN([C@H](C)CO)C(=O)c2cc(NC(=O)c3ccccc3)ccc2O1 | -0.3 | x | x | x | x | x | x | x
O=S1(=O)CCOCCN1Cc1ccc(Cl)cc1Cl | x | 1.9 | x | -6.2 | -17.3 | 36.6* | -18.0 | 5.7
